In the library only some 2.7% were active in any assay of this set; here they are far more common.
MC4R ag barr: activates human MC4R beta-arrestin recruitment; P32245; AID 540308; 0.98% of 360,000 active; U2OS MC4R beta-arrestin complementation, luminescence; percent of melanotan II response, DMSO zero; activation, % at 8.9 µM;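 active = activation above a per-plate cutoff, the mean activation of sample wells on that plate plus 3 SD, cut at about 8% in these data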
MC4R antag cAMP: antagonists of human melanocortin 4 receptor (MC4R). MC4R-expressing cells, MTII-stimulated cAMP, LANCE TR-FRET. P32245. inhibition, % at 6.5 µM. 0.48% of 360,000 active;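 active = inhibition above its plate's cutoff, the mean of tested wells on that plate plus 3 SD, cut at about 29% in these data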
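Material – human MC4R-expressing U2OS cells · Repeats – no replicates · Detection – TR-FRET with Eu-cAMP and labeled anti-cAMP, 671 nm · Times – compound 30 min, challenge 1 h, detection 1 h · Compound – single nominal compound dose of 6.5 µM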
NTR1 ag: activates human neurotensin receptor 1. NTR1-U2OS beta-arrestin-GFP spot imaging, agonist mode. activation, % at 20 µM. 0.17% of 330,000 active. AID 493036;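 active = activation at or above 40% of the spot to cytoplasm intensity ratio, with at least 20 cells analyzed; inconclusive = wells under 20 cells, flagged as cytotoxic or low count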
m5-HT2A agonist: mouse HTR2A agonism via beta-arrestin recruitment | CHO-K1 mHTR2A beta-arrestin complementation, luminescence; percent of 30 µM serotonin response | AID 624169 | activation, % at 7.6 µM | P35363 | 0.66% of 360,000 active;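 active = activation above a run cutoff, the mean activation of all tested compounds plus 3 SD, cut at about 14% in these data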
Lipid droplet: modulators of hepatic lipid droplet formation. AML12 mouse hepatocytes, oleate lipid droplets, BODIPY imaging. inhibition, % at 6.5 µM. 0.4% of 240,000 active. AID 1656;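 active = lipid droplet intensity inhibited by at least 50%, with more than 500 cells counted; inconclusive = wells with under 300 cells, treated as cytotoxic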
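Test system: AML12 hepatocytes (mouse); reagent: oleate loading, 100 µM; dosing: one dose, 6.5 µM compound; incubation: overnight exposure; signal: fluorescence imaging, 20x objective, two fields per well; read-out basis: % inhibition of corrected integrated BODIPY droplet signal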
PREPL inh: human PREPL enzyme inhibition; Q4J6C6; recombinant PREPL, fluorescence polarization activity-based probe; inhibition, % at 5.96 µM; 0.68% of 320,000 active; in the data active = inhibition above about 43%
Target sequence (Q4J6C6 whole entry, looked up): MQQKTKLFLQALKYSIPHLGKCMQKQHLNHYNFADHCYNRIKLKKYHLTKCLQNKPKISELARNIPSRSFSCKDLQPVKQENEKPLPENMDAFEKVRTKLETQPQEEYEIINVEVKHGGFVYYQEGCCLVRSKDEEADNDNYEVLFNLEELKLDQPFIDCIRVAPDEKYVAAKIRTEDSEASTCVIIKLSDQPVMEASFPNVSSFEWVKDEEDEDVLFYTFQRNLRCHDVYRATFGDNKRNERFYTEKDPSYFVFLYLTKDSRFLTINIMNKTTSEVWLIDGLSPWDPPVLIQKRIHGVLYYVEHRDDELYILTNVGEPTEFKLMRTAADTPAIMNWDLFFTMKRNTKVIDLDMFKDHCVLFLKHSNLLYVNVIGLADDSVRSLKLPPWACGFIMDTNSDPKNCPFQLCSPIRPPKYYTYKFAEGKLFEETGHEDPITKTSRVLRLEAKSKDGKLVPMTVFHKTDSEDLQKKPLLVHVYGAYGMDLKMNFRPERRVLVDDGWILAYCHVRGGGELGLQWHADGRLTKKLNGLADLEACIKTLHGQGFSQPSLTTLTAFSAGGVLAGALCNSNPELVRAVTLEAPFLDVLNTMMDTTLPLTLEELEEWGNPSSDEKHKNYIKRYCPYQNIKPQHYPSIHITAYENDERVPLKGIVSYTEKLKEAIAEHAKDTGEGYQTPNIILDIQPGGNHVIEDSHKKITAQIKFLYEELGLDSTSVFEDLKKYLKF
MC4R barr conf: human MC4R beta-arrestin agonism confirmation | activation, % at 8.9 µM | 31% of 2,400 active | shares compounds with MC4R ag barr | AID 602192 | U2OS MC4R beta-arrestin recruitment, luminescence; scaled DMSO 0%, Melanotan II 100%;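 active = mean activation across replicates above the hit cutoff set in the earlier primary screen, cut at about 8% in these data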
MOR DOR agonist: activates mu-delta opioid heterodimer, MC4R agonist counter-screen. shares compounds with MC4R ag barr. U2OS PathHunter beta-arrestin, beta-gal luminescence; percent of deltorphin B response, DMSO zero. activation, % at 9.2 µM. 5.8% of 2,400 active. AID 602194;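 active = mean activation across replicates exceeds the hit threshold derived in the earlier primary screen, cut at about 18% in these data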
Hits are given with their value; - = inactive; ? = inconclusive; . = not tested or not shown.

SMILES	MC4R ag barr	MC4R antag cAMP	NTR1 ag	m5-HT2A agonist	Lipid droplet	PREPL inh	MC4R barr conf	MOR DOR agonist
O=C1COc2ccc(S(=O)(=O)N3CCN(c4cccc(C(F)(F)F)c4)CC3)cc2N1	11	-	-	-	-	-	-	-
NC(CCc1ccccc1)c1csc(NC(=O)Nc2ccccc2Oc2ccccc2)n1 (stereo unspecified)	17.6	-	.	-	.	.	-	24.5
C#CCOCCOCCOCCNc1nc(N2CCN(C(=O)[C@H](CCCCN)n3cc([C@@H](N)CC(C)C)nn3)CC2)nc(N2CCN(C(=O)[C@H](Cc3ccc(O)cc3)n3cc([C@@H](N)CC(C)C)nn3)CC2)n1	.	.	-	.	-	-	.	.
CCOC(=O)c1c(NC(=S)NCC2CCCO2)sc(C)c1C (stereo unspecified)	-	-	-	-	-	-	.	.
COc1cccc(CN2c3ccc(Br)cc3C(=O)CS2(=O)=O)c1	-	-	-	-	.	-	.	.
COc1ccc(OC)c(NC(=O)c2cc3c(Cl)nc4ccccc4c3s2)c1	28	-	-	-	-	-	-	19
C=CCn1c(CNC(=O)c2cccs2)nnc1SCc1ccc(Cl)cc1Cl	-	-	-	-	-	-	.	.
CCCCOC(=O)Nc1nnc(/C=C/c2ccc(OC)cc2)s1	21	-	-	-	-	-	-	-
CCCCn1nnnc1C(c1ccccc1)N1CCN(c2c(Cl)cncc2Cl)CC1 (stereo unspecified)	.	.	.	-	.	.	.	.
Cc1cc(C(=O)N/N=C/c2cc(Br)ccc2OC(=O)c2ccccc2)n[nH]1	17	-	-	-	-	-	-	-
CC(=O)c1ccc(N2CCN(S(=O)(=O)c3cc4c(cc3C)NC(=O)CO4)CC2)cc1	16	-	-	-	-	-	-	-
O=C(CCCN1C(=O)/C(=C/c2cccs2)SC1=S)NNC(=O)c1ccccc1O	18.3	-	-	-	-	-	-	-
C=CCNC(=O)/C(C#N)=C/c1cn(-c2ccccc2)nc1-c1cccs1	33	-	-	-	-	-	9.1	-
CC(C(=O)N1CCN(c2ccc([N+](=O)[O-])cc2)CC1)N1C(=O)C2CC=CCC2C1=O (stereo unspecified)	-	-	-	-	-	-	.	.
O=C(COC(=O)c1cncc(Br)c1)NC12CC3CC(CC(C3)C1)C2	-	-	-	-	.	-	.	.
COc1cccc(/C=N/Nc2nnc3c(n2)[nH]c2ccccc23)c1OC	11.0	-	-	-	-	-	-	-
c1cc2c(c(CC3CO3)c1CC1CO1)OCCOCCOCCOCCO2 (stereo unspecified)	-	-	.	-	.	.	.	.
CC(=O)Nc1ccc(C(=O)CSc2cc(C)c3cccc(C)c3n2)cc1	28	-	-	-	-	-	-	-
CC(c1ccccc1)c1nnc(NC(=O)Nc2ccccc2F)s1 (stereo unspecified)	10.3	-	-	-	-	.	-	-
O=C(CCCN1C(=O)/C(=C\c2cccs2)SC1=S)Nc1ccc(C(=O)O)cc1	-	-	-	-	-	-	.	.
CCn1c2ccccc2c2cc(NC(=O)CSc3nnc(-c4ccc(OC)cc4)n3N)ccc21	21	-	-	-	.	-	12	20
CC(=O)Nc1ccc(NC(=O)C(C)OC(=O)[C@@H]2CCCN2C(=O)c2cccs2)cc1 (stereo partly specified)	-	-	-	-	.	-	.	.
O=C(Nc1ccc(Cl)cc1)Nc1nc(-c2sccc2Br)cs1	-	-	-	-	.	-	.	.
COc1ccccc1-c1cc(NC(C)=O)c2ncc(-c3cccc(C(F)(F)F)c3)n2c1	25	-	.	-	.	.	22	-
COC(=O)C1=C(C)N(Cc2ccccc2)C(=NCc2ccccc2)N[C@H]1c1cccc(F)c1	9.6	-	-	-	-	-	10.6	-
SMILES	MC4R ag barr	MC4R antag cAMP	NTR1 ag	m5-HT2A agonist	Lipid droplet	PREPL inh	MC4R barr conf	MOR DOR agonist
COc1ccc(N2CC(C(=O)OCC(=O)Nc3cccc(C)c3C)CC2=O)cc1 (stereo unspecified)	-	-	-	-	-	-	.	.
O=C(COC(=O)c1ccccc1Nc1cccc(C(F)(F)F)c1)NCc1ccco1	13	-	-	-	.	-	-	-
CS(=O)(=O)Nc1cccc(-c2cc(NC=O)c3ncc(-c4ccc(F)cc4)n3c2)c1	-	-	.	-	.	.	.	.
COc1ccc(-c2n[nH]c(=S)n2/N=C/C=C/c2ccccc2OC)cc1	11	-	-	-	-	-	-	-
COc1cccc(C=NNc2nc3ccccc3s2)c1OC	22.2	-	.	-	.	.	-	-
O=C(CCCN1C(=O)/C(=C\c2cccs2)SC1=S)Nc1ccc(O)cc1	10.1	-	-	-	-	-	15.8	-
Cc1ccc(C2=N/C(=C\c3ccc(F)cc3)C(=O)N2)cc1	22	-	-	-	.	-	-	-
CS(=O)(=O)c1ccc(N2CCN(S(=O)(=O)c3cccs3)CC2)c([N+](=O)[O-])c1	-	-	-	-	.	-	.	.
O=C1Nc2cc(C(=O)NCCCN3CCOCC3)ccc2S/C1=C/c1ccccc1F	-	-	-	-	-	-	.	.
CCn1c(SCC(=O)Nc2ccc(C(C)=O)cc2)nc2nc3c(cc2c1=O)CCCC3	19.3	-	-	-	-	-	17.6	-
CCOc1ccc(-c2nnc3n2N=C(c2ccc(OC)cc2)CS3)cc1	12	-	-	-	.	-	-	-
COc1ccc(/C=N/NC(=S)Nc2cc(C(F)(F)F)ccc2Cl)cc1	24	-	-	-	-	-	-	-
COc1ccccc1NC(=O)C(=O)N(c1cccnc1)C(C(=O)NC(C)(C)C)c1ccccc1F (stereo unspecified)	-	-	-	-	-	-	.	.
O=C(O)c1cc(S(=O)(=O)N2CCOCC2)c[nH]1	-	-	-	-	.	-	.	.
Cc1ccccc1NC(=O)Cc1nc(COC(=O)c2cc(Br)ccc2O)cs1	16	-	-	-	.	-	-	-
CCc1ccc(CCC(=O)Nc2ncc(Cc3ccccc3Cl)s2)o1	18	-	-	-	?	-	25	-
COc1ccc(OCC(O)CN2CCN(c3ccc(Cl)cc3)CC2)cc1 (stereo unspecified)	11	-	-	-	-	-	-	-
O=C(CN(Cc1ccccc1)S(=O)(=O)c1cccc(C(F)(F)F)c1)NC1CCCCC1	12.3	-	-	-	-	-	-	-
CCCCNc1c2c3c(cccc3n(C)c1=O)C(=O)c1ccccc1-2	-	-	-	-	-	-	.	.
O=S(=O)(CC(CN1CCOCC1)N1CCOCC1)c1ccccc1 (stereo unspecified)	9.6	-	-	-	-	-	-	-
O=C(O)C1=C[C@H](c2ccc3c(c2)OCO3)C[C@H](OCc2ccc(CO)cc2)O1	-	-	-	-	.	-	.	.
CCNC(=O)C(=O)NCC1OCCCN1S(=O)(=O)c1cccs1 (stereo unspecified)	-	-	-	-	-	-	.	.
COc1cc(O)c(C(CCN2CCCCC2)c2cc(OC)c(OC)c(OC)c2)c(OC)c1 (stereo unspecified)	-	-	-	-	-	-	.	.
